Unmarked numbers belong to inactive results. Results filed as inconclusive are left out. Activity calls are given as the source filed them.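 How the source made its calls, unless noted: active means viability at or below 27.92% in each of two runs, the all-compound median minus 4 SD; inconclusive means no clear call, values can overlap the other calls; inactive means the rest.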
What was measured:
[1] = S. cerevisiae growth inhibition in permissive medium (OD615), pilot counter-assay for S. cerevisiae lifespan shortening project, permissive growth control (AID 705;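 active means growth inhibition above 25% in both replicates, a cutoff set 3 SD above the mean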); conditions: OD615, 24 h, at 10 µM, active compounds read high
Method in brief: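 Material: engineered DeaD yeast; Compound: one dose 10 µM, DMSO 0.25% final; Detection: absorbance (optical density) at 615 nm; Buffer or medium: permissive raffinose/galactose medium; Timing: 24 h exposure, 30 °C.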

[2] = S. cerevisiae growth inhibition in restrictive medium, OD615, pilot screen, restrictive growth control, yeast lifespan reduction project (AID 706;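 active means growth inhibition above a set limit, 3 SD over mean compound inhibition, in both replicates, cut at about 43% in these data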;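 further: modified DeaD lifespan yeast strain shifted to restrictive glucose medium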); conditions: OD615, 48 h, at 10 µM, active compounds read high
Method in brief: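 Buffer or medium: restrictive glucose medium (CSMM-D); test system: modified S. cerevisiae; doses: single dose of 10 µM compound final, 0.25% DMSO; schedule: 48 h compound exposure at 30 °C; detection: absorbance (optical density) measured at 615 nm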

[3] = doxorubicin toxicity protection in MRP-1 cells – H69AR cells, CellTiter-Glo, duplicate, MRP-1 activator project, pilot screen (AID 807;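 active means viability increase at or above a cutoff of the median across tested compounds plus 3 SD, cut at about 8.5% in these data, passing the limit was not always enough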;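 further: compound pretreatment 18-22 h then 72 h combined with doxorubicin; 0% = doxorubicin alone and 100% = vehicle without doxorubicin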); conditions: H69AR viability with doxorubicin, CellTiter-Glo luminescence; at 10 µM; active compounds read high
[4] = viability of HCT116 without oncogenic beta-catenin – human colon tumor cells, pilot screen (AID 823;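 active means cell viability at or below a set limit in both duplicate runs, the limit being the all-compound median minus 4 SD, cut at about 23% in these data, passing the limit was not always enough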;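 further: 0% = wells killed by 20 µM Hyamine and 100% = untreated DMSO cell wells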); conditions: HCT116 beta-catenin knockout viability, CellTiter-Glo, 60 h; at 10 µM; active compounds read low
[5] = viability of PTEN-null HCT116 cells – cell-based, HCT116 clonal line, CellTiter-Glo, pilot screen (AID 824); conditions: HCT116 PTEN-deleted viability, 60 h, at 10 µM, active compounds read low;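 further: 0% = 20 µM Hyamine control and 100% = vehicle cell control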
[6] = RAM pathway blockade in budding yeast – dse1pr::URA3 reporter, 5-FOA selection, pilot screen (AID 869;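 active means inhibition over a set limit, the all-compound mean plus 3 SD, in both replicate runs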;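 further: 0% = DMSO wells with no growth and 100% = 10 µM 1-NA-PP1 with full growth; RAM network block rescues cells from 5-FOA so hits raise OD615 growth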); conditions: S. cerevisiae dse1pr::URA3 5-FOA growth, OD615, 2 d; at 10 µM; active compounds read high; strain carries analog-sensitive mutant Cbk1 kinase
[7] = RAM signaling pathway blockade in yeast – S. cerevisiae, Pdr1DBD-CYC8 efflux-inhibited sensitized strain, primary screen (AID 1298;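 active means RAM network inhibition above 8.4% in each of two replicates, 3 SD over the compound average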;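 further: 0% = DMSO untreated cells without growth and 100% = 10 µM 1-NA-PP1 full growth; higher means more yeast growth rescued from 5-FOA killing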); conditions: S. cerevisiae cbk1-as DSE1-URA3 strain, 5-FOA growth OD615, 2 d; at 50 µM; active compounds read high

| Structure (SMILES) | growth inhibition [1] | growth inhibition [2] | viability increase [3] | viability [4] | viability [5] | inhibition [6] | RAM network inhibition [7] |
| --- | --- | --- | --- | --- | --- | --- | --- |
| CN(C(=O)c1ccccc1C(=O)c1ccccc1)C1CCS(=O)(=O)C1 (configuration not stated) | -8.28% | 3.21% | -1.54% | 96.6% | 95.4% | -0.06% | 1.85% |
| CN(C)CCNc1ncnc2c1cnn2-c1ccc(Cl)cc1 | -13.2% | -3.57% | -7.01% | 4.33% (active) | 4.63% (active) | 1.62% | 3.07% |
| CCOC(=O)N1CCN(CC(O)c2ccc3cc[nH]c3c2)CC1 (configuration not stated) | -10.8% | -0.09% | -3.2% | 88.8% | 88.4% | 1.44% | 1.94% |
| Cc1ccc(N(C)C(=O)N2CCN(S(=O)(=O)c3ccc(C)cc3)CC2)cc1 | -1.22% | -7.74% | -1.03% | 93.7% | 96.6% | 0.215% | 6.2% |
| CC(=O)N1CCN(CCN=CC2=C(O)CC(c3cccs3)CC2=O)CC1 (configuration not stated) | -6.7% | -2.31% | -0.76% | 93.1% | 103% | -0.455% | -0.41% |
| COc1ccc(C2N(c3ccc(OC)cc3)C(=O)C3CCCN32)cc1 (configuration not stated) | -3.41% | 2.04% | -1.64% | 106% | 102% | 0.67% | -0.16% |
| CCOC(=O)c1ccc(N2C(=O)C3CC=C(C)CC3C2=O)cc1 (configuration not stated) | -9.14% | -14.8% | -0.33% | 97.1% | 91.8% | 1.07% | 1.75% |
| COc1cc(NC(=O)c2ccc(S(=O)(=O)N(C)C)cc2)cc(OC)c1OC | -4.25% | -12.5% | -2.66% | 92.9% | 94.3% | 0.985% | 3.48% |
| Cc1cccc(-n2ncc3c(NCCc4ccc(S(N)(=O)=O)cc4)ncnc32)c1 | 2.13% | 1.53% | -2.67% | 88.8% | 82% | 1.27% | 4.84% |
| COc1ccc2oc(C(=O)CCC(=O)O)c(N)c2c1 | -12.2% | 8.27% | -0.43% | 93.3% | 92.5% | 1.98% | 1.31% |
| O=C(O)C1CCC(=O)N1C1c2ccccc2Oc2ccccc21 (configuration not stated) | 4.23% | 4.63% | 0.41% | 96% | 98.9% | 0.57% | 5.25% |
| CCOc1ccc(C2CC(c3ccc(CC)cc3)n3nc(N)nc3N2)cc1 (configuration not stated) | 1.88% | 21% | 2.68% | 91.5% | 83.5% | 1.54% | 3.52% |
| O=C(NC1CCCc2ccccc21)c1cccnc1 (configuration not stated) | -4.71% | -1.41% | -1.04% | 91.4% | 93% | 1.98% | 0.22% |
| Cc1cccc(N2CCN(c3nc4ccc(Cl)cc4n4cnnc34)CC2)c1C | -17.7% | -14.7% | -8.78% | 2.03% (active) | 1.75% (active) | -0.44% | -0.95% |
| CC(CCc1ccco1)NC(=O)c1cc2c(-c3ccccc3F)nn(C)c2s1 (configuration not stated) | -0.025% | 5.7% | 1.04% | 83.3% | 78.7% | 1.15% | -0.15% |
| CCCn1cc(SCC(=O)Nc2nnc(C)s2)c2ccccc21 | 3.3% | 0.865% | -2.55% | 91% | 96.2% | 1.1% | 3.75% |
| COc1ccc(S(=O)(=O)N2CCN(Cc3c[nH]c4ccccc34)CC2)cc1 | -13.2% | -14.2% | -4.53% | 80.7% | 89.6% | 2.11% | 4.82% |
| NS(=O)(=O)c1ccc(CCNC2CC(=O)N(CCc3ccccc3)C2=O)cc1 (configuration not stated) | -14.1% | -16% | 1.79% | 98% | 99.9% | 0.24% | 1.42% |

| Structure (SMILES) | growth inhibition [1] | growth inhibition [2] | viability increase [3] | viability [4] | viability [5] | inhibition [6] | RAM network inhibition [7] |
| --- | --- | --- | --- | --- | --- | --- | --- |
| O=C(O)c1cnn2c1NC(c1cccs1)CC2C(F)(F)F (configuration not stated) | -22.6% | -21.6% | 0.98% | 96.8% | 104% | 1.5% | 4.4% |
| O=P(c1ccccc1)(c1ccccc1)C1CCCO1 (configuration not stated) | -10.8% | 8.75% | 1.36% | 97.7% | 91.7% | 2.44% | 0.92% |
| O=C(NCCN1CCCC1)c1ccc(CS(=O)(=O)c2c(Cl)cccc2Cl)o1 | -6.75% | -20.8% | -0.97% | 106% | 102% | 1.5% | 2.61% |
| O=C(Cc1cc(=O)[nH]c(=O)[nH]1)NCC1CCCO1 (configuration not stated) | 7.33% | -1.15% | 0.94% | 106% | 104% | 0.945% | 2.29% |
| COc1ccc(N(C)C(=O)c2ccc3snnc3c2)cc1 | 4.09% | -8.11% | -1.56% | 105% | 94.3% | 2.6% | 0.05% |
| COc1cccc(-c2nc3cc(C)ccc3o2)c1 | -5.93% | 0.415% | -4.74% | 87.2% | 75.4% | 1.08% | 4.09% |
| CC(C)=C1SC(N2CCN(Cc3ccccc3)CC2)=NC1=O | -6.78% | -0.855% | -2.86% | 94.9% | 97.5% | 0.52% | 4.6% |
| CCOc1ccc(N=CC2=C(O)CC(C)(C)CC2=O)cc1 | -18.6% | -0.24% | -0.38% | 92% | 103% | 1.86% | 1.77% |
| Cc1nc(=O)c(-c2ccccc2)c(C)n1CC1CCCO1 (configuration not stated) | -7.12% | -9.15% | -2.44% | 99.8% | 96.4% | 1.38% | 0.16% |
| CCOC(=O)N1CCC(NC(=O)c2cc3ccccn3n2)CC1 | 1.83% | 1.79% | 0.34% | 97.5% | 101% | 1.8% | 0.26% |
| CC(=O)c1ccc(NC(=O)CSc2nnc(Cc3cccn3C)n2-c2ccc(F)cc2)cc1 | 0.105% | 12.5% | -2.21% | 98% | 94.3% | 0.005% | 5.1% |
| Cc1ccc(O)c(N=CC2=C(O)c3ccccc3C2=O)c1 | -0.76% | 5.53% | -3.88% | 61.6% | 64.2% | 1.85% | 1.92% |
| Cc1ccc(NC(=O)CNS(=O)(=O)c2cccs2)cc1F | -5.56% | -17.9% | 1.44% | 100% | 97.7% | 0.01% | -0.53% |
| CN(CCC#N)C(=O)Cn1nc(Cc2ccncc2)c2ccccc2c1=O | -2.53% | -1.35% | 0.95% | 102% | 95.6% | 0.515% | 0.16% |
| COc1ccccc1NC1C=CS(=O)(=O)C1 (configuration not stated) | -1.03% | 0.12% | -2.42% | 99.5% | 94.4% | 0.335% | 4.65% |
| O=C(Nc1ccccn1)c1cccc(S(=O)(=O)N2CCOCC2)c1 | 6.61% | -0.23% | -1.53% | 102% | 98.3% | 1.09% | 2.13% |
| Cn1c2c(c(=O)n(C)c1=O)C1c3ccccc3OCC1C(C)(C)O2 (configuration not stated) | -15.4% | -19.5% | -2.46% | 98.7% | 96.1% | -0.05% | 0.68% |
| COc1ccc(S(=O)(=O)N2CCN(C)CC2)c2ccccc12 | -8.04% | -2.78% | -3.62% | 102% | 91.3% | 1.06% | 2.19% |
